# Screening data deposited in PubChem by several laboratories.
# Rows were chosen to be rich in hits. Some 2% of all compounds tested hit in one or more screens of this group.
# eIF4E 4G PPI – eIF4E–eIF4G protein interaction inhibitors, primary screen, biochemical, uHTS, TR-FRET, eIF4GI fragment; Eukaryotic translation initiation factor 4E (Mus musculus) + Eukaryotic translation …; TR-FRET eIF4E-eIF4GI(517-606) binding, 2 h; inhibition, % at 21.7 µM; hit rate 0.37% among 220,000; AID 782, 2007;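 note: 0% = full FRET control wells and 100% = background wells lacking eIF4GI fragment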
# 14-3-3 Bad PPI – inhibitors of 14-3-3 zeta/Bad binding, primary screen, biochemical, TR-FRET, bovine 14-3-3 zeta | inhibition, % at 21.7 µM | hit rate 0.71% among 220,000 | TR-FRET 14-3-3zeta/Dy647-pBad peptide displacement, 1 h | 14-3-3 protein zeta/delta (Bos taurus), P63103 | AID 781, 2007;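 active = inhibition above about 70%, limit read from the data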;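 note: 0% = full 14-3-3 plus peptide FRET controls and 100% = background without 14-3-3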
# Hck Nef HTS – inhibitors of Nef-activated human Hck kinase, primary screen, biochemical, Z-Lyte FRET, 384-well, Hck-YEEI. Recombinant Hck-YEEI plus Nef, Z-Lyte FRET kinase assay. AID 463187, 2010. hit rate 0.68% among 220,000. Tyrosine-protein kinase HCK (Homo sapiens), P08631. inhibition, % at 20 µM;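 active = Hck-Nef kinase inhibition above about 50%, limit read from the data; inactive = inhibition below that limit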;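 note: 0% = DMSO with Hck plus Nef and 100% = Hck alone without Nef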
# Target sequence (P08631 whole entry, looked up): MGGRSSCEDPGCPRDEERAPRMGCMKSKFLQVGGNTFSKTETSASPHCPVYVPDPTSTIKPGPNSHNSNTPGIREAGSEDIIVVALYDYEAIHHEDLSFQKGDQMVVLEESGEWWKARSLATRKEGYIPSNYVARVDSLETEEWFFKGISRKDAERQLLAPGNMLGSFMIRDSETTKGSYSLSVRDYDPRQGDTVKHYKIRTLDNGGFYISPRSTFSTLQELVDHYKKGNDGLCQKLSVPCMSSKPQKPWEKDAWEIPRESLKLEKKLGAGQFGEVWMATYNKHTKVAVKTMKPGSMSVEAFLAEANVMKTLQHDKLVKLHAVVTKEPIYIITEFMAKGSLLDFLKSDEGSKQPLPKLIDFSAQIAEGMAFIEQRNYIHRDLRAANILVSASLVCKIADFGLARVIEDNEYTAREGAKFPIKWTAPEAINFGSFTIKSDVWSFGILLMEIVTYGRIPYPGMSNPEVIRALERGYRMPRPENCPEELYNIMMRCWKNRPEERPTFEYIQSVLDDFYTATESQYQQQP
# Diaphorase act – compounds boosting diaphorase resazurin reduction – biochemical, uHTS, resorufin fluorescence, counter-screen for diaphorase-coupled primary assays, primary screen; hit rate 0.005% among 190,000; AID 1229, 2008; Diaphorase/resazurin coupled assay, 16 min; hits give high values; 1 = vehicle wells, 0 = NADH-free wells; activation factor at 20 µM;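 active = diaphorase activity raised at least twofold by the compound at 20 µM; inactive = activation factor below 2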
#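 Test system: Clostridium kluyveri diaphorase, purified enzyme; input: enzyme 0.07 U/mL final; buffer or medium: 50 mM HEPES pH 7.4 with 4.542 mM MgCl2, 0.005% Tween 20; also added: 0.114 mM NADH and 0.1 mM resazurin, final amounts; schedule: 16 min enzyme reaction, ambient temperature; technique: fluorescence of resorufin, 544 nm excitation, 590 nm emission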
# NCF1 inh – p47phox/p22phox peptide binding inhibitors, primary screen, biochemical, uHTS, NADPH oxidase regulatory subunit. Neutrophil cytosol factor 1 (Homo sapiens), P14598. fluorescence polarization, 2 h. inhibition, % at 24.7 µM. hit rate 0.53% among 220,000;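 note: 0% = p47phox with labelled peptide and 100% = labelled peptide alone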
# Hck Nef conf – retest of Hck:Nef kinase inhibitor hits, confirmation, biochemical, Z-Lyte FRET, 384-well, p-Tyr peptide counterscreen; shares compounds with Hck Nef HTS; Recombinant Hck-YEEI:Nef, Z-Lyte FRET kinase assay; calls only at 10 µM; hit rate 28% among 1,300; AID 463188, 2010;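 active = average inhibition of at least 50%, with Z-scores no higher than 3 in both the phospho-tyrosine peptide and fluorescence counterscreens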
# Active calls of the source: *; i = inactive; x = not tested or not shown; + = active, no number; [ ] = remark or other dose.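 Rule for the calls, unless noted: active = inhibition above about 30% (limit read from the data); inactive = the rest.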
SMILES,eIF4E 4G PPI,14-3-3 Bad PPI,Hck Nef HTS,Diaphorase act,NCF1 inh,Hck Nef conf
O=C(Cn1c2ccc(F)cc2c2nc3n(c(=O)c21)CCS3)Nc1ccccc1C(F)(F)F,18,81*,89*,1.3,10,i
N#CC1=C(N)Oc2cc(N)ccc2C1C1CCCCC1 (configuration not stated),2,-9,51*,0.9,-2,i
CC1(C)CC(=O)N(Cc2ccccc2)C(=O)C1,7,-5,0,1,-6,x
CCOC(=O)c1sc(Nc2nc(OC)cc(OC)n2)nc1C,0,-3,-4,0.9,x,x
COn1c(C)c(C)c2c3nonc3ccc21,4,95*,-10,x,-15,x
COc1ccc(CNCc2cn(-c3cccc(F)c3)nc2-c2ccc(C)o2)cc1,-4,-1,-14,1.1,-26,x
COc1cc(NC(=S)Nc2cccc(C)n2)cc(OC)c1OC,-6,-14,97*,0.9,-9,i
CCOC(=O)c1c(C)oc2c1c(C(c1ccncc1)N1CCOCC1)c(O)c1ccccc12 (configuration not stated),26,44,117*,0.8,-11,+
CCOC(=O)c1cc(-c2ccc(/C=C3/C(=O)NC(=O)C(C#N)=C3C)o2)ccc1Cl,59*[fluorescence artefact?],77*[fluorescence artefact?],81*,0.6,3,+
O=[N+]([O-])c1ccc(N/N=C/c2ccc(O)c(O)c2O)c(S(=O)(=O)N2CCOCC2)c1,20,2,117*,0.1,-15,i
CCC(=O)Nc1c(S(=O)(=O)c2ccc(C)cc2)c2nc3ccccc3nc2n1C(C)c1ccccc1 (configuration not stated),1,-1,12,0.7,-13,x
O=C(NC(=O)c1ccccc1Cl)Nc1ccc(-c2cnco2)cc1,-5,48,70*,x,-3,i
Nc1ccc(O)c(-c2nc3ccccc3s2)c1,0,10,6,0.8,17,x
COc1ccccc1C(=O)Oc1ccc2c(c1)O/C(=C\c1ccncc1)C2=O,-4,37,76*,0.9,-4,+
COc1ccc(NC(=O)c2nc[nH]c2C(=O)N[C@@H](C)C(=O)OC(C)(C)C)cc1,3,-4,53*,x,3,i
O=C(O)[C@H]1CCCC[C@H]1C(=O)NCCc1ccccc1,-3,-9,-2,0.9,-7,x
O=c1nc2ccccc2c2n1CC(CN1CCN(C(c3ccccc3)c3ccccc3)CC1)N2 (configuration not stated),0,-10,3,0.8,-16,x
Cc1ccc(S(=O)(=O)Nc2ccc(Oc3cccnc3)nc2)cc1,2,-13,-13,x,-7,x
CCOC(=O)c1ccccc1NC(=O)COC(=O)c1ccc(C)c(S(=O)(=O)N2CCOCC2)c1,-9,-4,2,0.8,93*,x
COc1cccc(OC)c1C(=O)N1CCN(Cc2ccccc2C(F)(F)F)CC1,-5,84*,-1,0.9,-2,x
O=C(NC1CCCC1)C(c1ccncc1)N(C(=O)c1csnn1)C1CCCC1 (configuration not stated),-4,-11,13,0.9,-1,x
COc1ccc(Br)cc1/C=C/C(=O)NC(=S)Nc1ccc(Cl)c(C(=O)O)c1,-2,-10,58*,0.7,-37,i
Cc1ccc(NC(=O)CSc2nc3ccccc3c3nc(CCn4cncc4C)nn23)c(C)c1,6,15,72*,1,0,i
Cc1cc(C2=NNC(=Nc3ccc(S(=O)(=O)N4CCOCC4)cc3)SC2)c(C)n1C,9,16,63*,x,23,i
CCOC(=O)C1=C(N)OC2=C(C(=O)CC(C)(C)C2)C1c1cc(CSc2nnnn2C)cs1 (configuration not stated),-2,7,3,0.9,3,x
SMILES,eIF4E 4G PPI,14-3-3 Bad PPI,Hck Nef HTS,Diaphorase act,NCF1 inh,Hck Nef conf
Cc1nc2ccccc2c(=O)n1NC(=O)c1cc(Br)ccc1Cl,-7,-7,-2,x,0,x
c1ccc(-c2oc3ncnc(NCCN4CCOCC4)c3c2-c2ccccc2)cc1,8,1,83*,1,-15,+
O=C(Nc1c2ccccc2nc2ccccc12)C(Cl)(Cl)Cl,-4,80*[fluorescence artefact?],71*,0.9,17,i
Cc1ccc(C2N=C(N)Nc3nc(=O)c4ccccc4n32)cc1 (configuration not stated),-2,7,-1,x,6,x
CCOc1ccc(CCNC(=O)c2cc3c(C)nccc3[nH]c2=O)cc1OCC,-3,-2,11,0.8,-3,x
CC1=C(C#N)c2nc(N)c(C#N)c(C)c2/C1=C\c1ccc(-c2ccccc2C(=O)O)o1,12,56,61*,0.4,37*,i
COC1C=CC(CNC(=O)c2cc3c(=O)n4cccc(C)c4nc3n2C)(OC)O1 (configuration not stated),2,4,74*,0.9,6,i
CCOc1ccccc1C(=O)Nc1ccc2nc(N3CCN(c4ncccn4)CC3)cc(C)c2c1,x,x,64*,x,x,+
Cc1cccc(Oc2cc(N)cc([N+](=O)[O-])c2)c1,7,15,-1,0.7,-5,x
O=C(Nc1ccc(F)cc1)c1nc2c(nnn2Cc2cccc3ccccc23)c(=O)[nH]1,-3,-10,20,x,-3,x
CC(=O)OCC1=C(C(=O)O)N2C(=O)C(NC(=O)C(C)Cn3nc(C)c(Cl)c3C)C2SC1 (configuration not stated),5,36,70*,0.8,-16,i
COC(=O)c1sc(NC(=O)/C=C/c2ccccc2Cl)nc1C,4,-12,66*,1.1,5,i
CCc1ccccc1N1CSC2=C(C#N)C(c3cc(OC)c(OC)cc3OC)CC(=O)N2C1 (configuration not stated),18,12,2,0.5,31*,x
CCCCN(C(=O)CN1CC(C)OC(C)C1)c1c(N)n(CC(C)C)c(=O)[nH]c1=O (configuration not stated),-2,-4,2,1.1,-6,x
CCCc1nc(SCC(=O)NNC(=O)C2CCCCC2)c2ccccc2n1,-3,16,75*,0.9,16,i
COCCCNC(=O)c1cc(C)nn1-c1ccccc1,2,6,23,x,2,x
CN1C(=O)NC(c2ccccc2)C2=C1CN(c1ccc3ccccc3c1)C2=O (configuration not stated),-40,84*,103*,0.8,25,+
O=C(CCNS(=O)(=O)c1ccc(Br)s1)NCc1ccc2c(c1)OCO2,-3,-12,20,1,-3,x
COc1ccc(C(=O)NCCn2cc(SCC(N)=O)c3ccccc32)cc1,-12,-2,24,x,-6,x
COc1cc(/C=C2\CC/C(=C\c3cc(OC)c(OC)c(OC)c3)C2=O)cc(OC)c1OC,-4,17,4,0.8,-6,x
O=C1c2ccc(-c3ccc4c(c3)C(=O)N(CCCO)C4=O)cc2C(=O)N1CCCO,2,6,7,x,-12,x
